According to ChEMBL document CHEMBL4145640, “De Novo Design, Synthesis, and Biological Evaluation of 3,4-Disubstituted Pyrrolidine Sulfonamides as Potent and Selective Glycine Transporter 1 Competitive Inhibitors” (J Med Chem, 2018):

Columns and labels:
[1] = target: T1, Sodium- and chloride-dependent glycine transporter 1 (Homo sapiens, UniProt P48067); assay: Inhibition of [3H]N-Methyl-SSR504734 binding to human recombinant GlyT1c expressed in CHO cell membranes incubated for 1 hr by liquid scintillation spectrometry
T1 sequence (P48067 whole entry): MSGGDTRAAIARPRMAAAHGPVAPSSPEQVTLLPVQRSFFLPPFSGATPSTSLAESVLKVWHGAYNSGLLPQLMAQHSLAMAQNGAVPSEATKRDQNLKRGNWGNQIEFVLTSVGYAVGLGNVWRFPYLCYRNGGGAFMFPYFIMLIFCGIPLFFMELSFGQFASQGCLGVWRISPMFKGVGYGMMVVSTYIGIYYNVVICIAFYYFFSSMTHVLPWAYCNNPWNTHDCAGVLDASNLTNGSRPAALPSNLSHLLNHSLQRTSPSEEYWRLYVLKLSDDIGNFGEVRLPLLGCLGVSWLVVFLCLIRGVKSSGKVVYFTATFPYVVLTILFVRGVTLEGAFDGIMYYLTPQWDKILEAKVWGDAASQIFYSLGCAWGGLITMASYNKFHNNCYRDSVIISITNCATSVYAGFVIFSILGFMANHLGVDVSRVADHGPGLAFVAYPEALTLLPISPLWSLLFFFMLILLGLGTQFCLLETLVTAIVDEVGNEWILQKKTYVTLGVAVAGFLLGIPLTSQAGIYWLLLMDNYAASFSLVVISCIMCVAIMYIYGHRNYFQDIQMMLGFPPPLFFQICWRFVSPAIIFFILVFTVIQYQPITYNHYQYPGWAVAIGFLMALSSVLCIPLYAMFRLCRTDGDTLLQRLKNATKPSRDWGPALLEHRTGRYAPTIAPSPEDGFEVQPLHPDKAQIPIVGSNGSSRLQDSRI

[2] = Unbound intrinsic clearance in human liver microsomes at 0.5 uM incubated for 4 hrs by equilibrium dialysis and LC-MS/MS method; assay type: ADME, microsome
Salmonella typhimurium [3] = assay: Genotoxicity in Salmonella typhimurium TA98 assessed as induction of mutagenicity by measuring revertant colonies at 0.3 to 1000 ug/well incubated for 48 hrs in presence of liver S9 fraction by mini Ames test; assay type: toxicity, organism-based; conditions: salmonella enterica subsp. enterica serovar typhimurium, s9, 48 h
Salmonella typhimurium [4] = assay: Genotoxicity in Salmonella typhimurium TA100 assessed as induction of mutagenicity by measuring revertant colonies at 0.3 to 1000 ug/well incubated for 48 hrs in presence of liver S9 fraction by mini Ames test; assay type: toxicity, organism-based; conditions: salmonella enterica subsp. enterica serovar typhimurium, s9, 48 h
[5] = Unbound intrinsic clearance in rat liver microsomes at 0.5 uM incubated for 4 hrs by equilibrium dialysis and LC-MS/MS method; assay type: ADME, microsome
MDR1 (P-gp) = assay: Efflux ratio in MDCK2-MDR1 cells at 1 uM incubated for 1 hr by LC-MS/MS method; assay type: ADME, cell-based, Canis lupus familiaris; conditions: dog, MDCK-MDR1
Outline: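 MDCK II cells transfected with MDR1 (human P-gp, lowered canine P-gp) seeded on transwell inserts at 300,000 cells/cm2, media changed day 2, assayed day 4 or 5. Dosed apical or basolateral at 1 µM final (1 mM DMSO stock, 0.1% DMSO) in HBSS + glucose, duplicate, 37 °C for 1 h. Receiver and donor sampled, LC-MS/MS with buspirone internal standard; Papp from ΔQ/Δt·1/(A·C0).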

[6] = Stability in pH 7 buffer at 1 mg assessed as compound hydrolysis after several days at room temperature by LC/MS analysis; assay type: physicochemical
[7] = Ratio of free drug level in brain to plasma in rat; assay type: ADME; conditions: read-out: BPR
Mus musculus = assay: Inhibition of L687,414-induced hyperactivity in mouse at 1 mg/kg, ip dosed before test; assay type: functional

| Ki [1] [nM] | CL free [2] [mL/min/kg] | CL free [5] [mL/min/kg] | efflux ratio at 1 h, 1 µM (MDR1 (P-gp)) | Stability [6] | Kp uu [7] | Structure (SMILES) | Activity (Salmonella typhimurium [3]) | Activity (Salmonella typhimurium [4]) | inhibition in vivo at 1 mg/kg (Mus musculus) [%] |
| --- | --- | --- | --- | --- | --- | --- | --- | --- | --- |
| 42 | 1450 | 4430 | 1 | – | – | Cn1cnc(S(=O)(=O)N2CC(Nc3cccc(Cl)c3)C(c3cccc(F)c3)C2)c1 (racemic) | Non-Toxic | Non-Toxic | – |
| 199 | 250 | 950 | 0.9 | – | – | Cn1cnc(S(=O)(=O)N2CC(Nc3ccccc3)C(c3ccccc3)C2)c1 (racemic) | Non-Toxic | Non-Toxic | – |
| 3 | 3380 | 5830 | 1.1 | – | 1.7 | Cn1cnc(S(=O)(=O)N2CC(Nc3cccc(Cl)c3)C(c3ccc(F)cc3)C2)c1 (racemic) | Non-Toxic | Non-Toxic | – |
| 8 | – | – | – | – | – | Cn1cnc(S(=O)(=O)N2CC(Nc3cccc(C(F)(F)F)c3)C(c3ccccc3)C2)c1 (racemic) | Non-Toxic | Non-Toxic | – |
| 17 to 18 | 817 | 1980 | 0.9 | – | 0.6 | Cc1cccc(NC2CN(S(=O)(=O)c3cn(C)cn3)CC2c2ccccc2)c1 (racemic) | Non-Toxic | Non-Toxic | – |

Further lines, the compound ahead of its results:

| Structure (SMILES) | Ki [1] [nM] | CL free [2] [mL/min/kg] | CL free [5] [mL/min/kg] | efflux ratio at 1 h, 1 µM (MDR1 (P-gp)) | Stability [6] | Kp uu [7] | Activity (Salmonella typhimurium [3]) | Activity (Salmonella typhimurium [4]) | inhibition in vivo at 1 mg/kg (Mus musculus) [%] |
| --- | --- | --- | --- | --- | --- | --- | --- | --- | --- |
| Cn1cnc(S(=O)(=O)N2C[C@H]([C@@H]3CCCO3)[C@@H](Nc3cccc(OC(F)(F)F)c3)C2)c1 | – | – | – | – | Stable | – | – | – | – |
| Cn1cnc(S(=O)(=O)N2CC(Nc3cccc(C(F)(F)F)c3)C(c3cccnc3)C2)c1 (racemic) | – | – | – | – | – | – | Non-Toxic | Non-Toxic | – |
| Cn1cnc(S(=O)(=O)N2C[C@H](Nc3ccc(F)c(OC(F)(F)F)c3)[C@@H](c3ccc(F)cc3)C2)c1 | – | – | – | – | – | – | – | – | 100 |
| Cn1cnc(S(=O)(=O)N2CC(Nc3cncc(C(F)(F)F)c3)C(c3ccc(F)cc3)C2)c1 (racemic) | – | – | – | – | – | – | Non-Toxic | Non-Toxic | – |
